Measured values as given in PubChem BioAssay.
Results filed as inconclusive are left out. Active and inactive are the calls of the source.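 How the source made its calls, unless noted: active means viability at or below 27.92% in each of two runs, the all-compound median minus 4 SD; inconclusive means no clear call, values can overlap the other calls; inactive means the rest.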

Legend:
[1] = OD615 S. cerevisiae growth inhibition, permissive medium, pilot counter-assay, permissive growth control for S. cerevisiae lifespan shortening project (AID 705;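 active means growth inhibition above 25% in both replicates, a cutoff set 3 SD above the mean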); conditions: OD615, 24 h, at 10 µM, stronger effect = higher value
Procedure, shortened: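 System: Engineered DeaD yeast | Buffer or medium: SC raffinose/galactose permissive medium | Doses: 10 µM single dose, 0.25% DMSO | Times: 24 h exposure, 30 °C | Measured by: OD615 turbidity read | Read-out: Yeast growth inhibition indicated by reduced 24 h OD615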

[2] = Restrictive medium S. cerevisiae growth inhibition, OD615, pilot screen of yeast lifespan reduction project, restrictive growth control (AID 706;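 active means growth inhibition above a set limit, 3 SD over mean compound inhibition, in both replicates, cut at about 43% in these data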;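 further: modified DeaD lifespan yeast strain shifted to restrictive glucose medium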); conditions: OD615, 48 h, at 10 µM, stronger effect = higher value
Procedure, shortened: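 Assay system: engineered S. cerevisiae DeaD strain; Buffer or medium: CSMM-D glucose medium; Dosing: 10 µM compound, 0.25% DMSO; Times: cell pre-growth 4 h, compound exposure 48 h, 30 °C; Detection: absorbance (optical density) measured at 615 nm.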

[3] = viability gain of MRP-1-high H69AR cells under doxorubicin, pilot screen, MRP-1 activator project, CellTiter-Glo, duplicate (AID 807;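 active means viability increase at or above a cutoff of the median across tested compounds plus 3 SD, cut at about 8.5% in these data, passing the limit was not always enough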;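 further: compound pretreatment 18-22 h then 72 h combined with doxorubicin; 0% = doxorubicin alone and 100% = vehicle without doxorubicin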); conditions: H69AR viability with doxorubicin, CellTiter-Glo luminescence; at 10 µM; stronger effect = higher value
[4] = growth suppression of beta-catenin knockout HCT116, pilot screen, human colon tumor cells (AID 823;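 active means cell viability at or below a set limit in both duplicate runs, the limit being the all-compound median minus 4 SD, cut at about 23% in these data, passing the limit was not always enough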;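 further: 0% = wells killed by 20 µM Hyamine and 100% = untreated DMSO cell wells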); conditions: CellTiter-Glo, 60 h, at 10 µM, stronger effect = lower value
[5] = growth suppression of PTEN-deleted HCT116, pilot screen, cell-based, HCT116 clonal line, CellTiter-Glo (AID 824); conditions: 60 h, at 10 µM, stronger effect = lower value;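 further: 0% = 20 µM Hyamine control and 100% = vehicle cell control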
[6] = inhibitors of the yeast RAM network, pilot screen, dse1pr::URA3 reporter, 5-FOA selection (AID 869;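 active means inhibition over a set limit, the all-compound mean plus 3 SD, in both replicate runs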;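 further: 0% = DMSO wells with no growth and 100% = 10 µM 1-NA-PP1 with full growth; RAM network block rescues cells from 5-FOA so hits raise OD615 growth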); conditions: S. cerevisiae dse1pr::URA3 5-FOA growth, OD615, 2 d; at 10 µM; stronger effect = higher value; strain carries analog-sensitive mutant Cbk1 kinase
[7] = RAM signaling pathway blockade in yeast – S. cerevisiae, Pdr1DBD-CYC8 efflux-inhibited sensitized strain, primary screen (AID 1298;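 active means RAM network inhibition above 8.4% in each of two replicates, 3 SD over the compound average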;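 further: 0% = DMSO untreated cells without growth and 100% = 10 µM 1-NA-PP1 full growth; higher means more yeast growth rescued from 5-FOA killing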); conditions: S. cerevisiae cbk1-as DSE1-URA3 strain, 5-FOA growth OD615, 2 d; at 50 µM; stronger effect = higher value

CCOC(=O)CN1CC23C=CC(O2)C(C(=O)NC2CCCCCC2)C3C1=O (configuration not stated)
inactive: growth inhibition [1] -6.04% | growth inhibition [2] 3.45% | viability increase [3] -2.93% | viability [4] 99.3% | viability [5] 94.5% | inhibition [6] 1.36% | RAM network inhibition [7] 0.37%

COC(=O)c1nc2cc(C)ccn2c1F
inactive: growth inhibition [1] 0.67% | growth inhibition [2] 0.595% | viability increase [3] -1.42% | viability [4] 105% | viability [5] 94.3% | inhibition [6] 2.7% | RAM network inhibition [7] 0.79%

O=C(COc1ccccc1F)c1ccc(O)cc1O
inactive: growth inhibition [1] -0.53% | growth inhibition [2] 3.7% | viability increase [3] 1.2% | viability [4] 101% | viability [5] 106% | inhibition [6] 0.25% | RAM network inhibition [7] -1.69%

CCN1CCN(c2cc(C)c3cc(NC(=O)c4cnccn4)ccc3n2)CC1
inactive: growth inhibition [1] -11.2% | growth inhibition [2] 1.29% | viability increase [3] -3.82% | viability [4] 84.5% | viability [5] 89.5% | inhibition [6] -0.02% | RAM network inhibition [7] -0.42%

Cn1c(=O)c2c(nc(CN3CCN(C(=O)c4ccco4)CC3)n2Cc2ccccc2F)n(C)c1=O
inactive: growth inhibition [1] -1.06% | growth inhibition [2] -6.51% | viability increase [3] -4.26% | viability [4] 101% | viability [5] 89.8% | inhibition [6] 2.1% | RAM network inhibition [7] 3.22%

COc1ccc(Br)cc1S(=O)(=O)N(CC(=O)N1CCOCC1)c1ccccc1
inactive: growth inhibition [1] -2.82% | growth inhibition [2] -7.74% | viability increase [3] -2.08% | viability [4] 98.1% | viability [5] 98.6% | inhibition [6] 2.6% | RAM network inhibition [7] 3.62%

CCC(CC)c1nnc(NC(=O)c2c(-c3ccccc3)noc2C)s1
inactive: growth inhibition [1] -10.7% | growth inhibition [2] 3.94% | viability increase [3] -1.44% | viability [4] 90.2% | viability [5] 93.9% | inhibition [6] 0.27% | RAM network inhibition [7] 2.57%

Clc1ccccc1OCCN1CCCCC1
inactive: growth inhibition [1] -14.4% | growth inhibition [2] -20.6% | viability increase [3] 0.57% | viability [4] 85.5% | viability [5] 96.2% | inhibition [6] 0.6% | RAM network inhibition [7] 6.74%

Cn1ccnc1SCC(=O)c1cc2ccccc2o1
inactive: growth inhibition [1] -6.64% | growth inhibition [2] -0.315% | viability increase [3] -2.52% | viability [4] 95.7% | viability [5] 99.4% | inhibition [6] 0.57% | RAM network inhibition [7] 1.04%

Cc1nnc(NC(=O)CSc2nc3c(c(=O)n2CCc2ccccc2)SC(C)C3)s1 (configuration not stated)
inactive: growth inhibition [1] -9.82% | growth inhibition [2] -15.6% | viability increase [3] 0.33% | viability [4] 101% | viability [5] 103% | inhibition [6] 3.13% | RAM network inhibition [7] 6.06%

COc1ccc(C(=O)Nc2cc(-c3nn4c(C)nnc4s3)ccc2C)cc1
inactive: growth inhibition [1] 8.96% | growth inhibition [2] 33.2% | viability increase [3] -5.02% | viability [4] 98.3% | viability [5] 88.2% | inhibition [6] 1.27% | RAM network inhibition [7] 2.75%

CC(=O)Nc1cc2ccc(OC(C)=O)cc2oc1=O
inactive: growth inhibition [1] -15.3% | growth inhibition [2] -13.9% | viability increase [3] -4.23% | viability [4] 107% | viability [5] 93.8% | inhibition [6] 1.62% | RAM network inhibition [7] 0.82%

COc1ccc(NC2=CC(=O)CC(C)(C)C2)cc1OC
inactive: growth inhibition [1] -5.52% | growth inhibition [2] -8.65% | viability increase [3] -3.58% | viability [4] 96.8% | viability [5] 89.2% | inhibition [6] 0.975% | RAM network inhibition [7] 0.37%

O=C(c1coc2ccccc2c1=O)N1CCN(c2cccc(C(F)(F)F)c2)CC1
inactive: growth inhibition [1] -20% | growth inhibition [2] -32.1% | viability increase [3] 0.69% | viability [4] 99.8% | viability [5] 99.9% | inhibition [6] 1.23% | RAM network inhibition [7] 5.68%

O=C(Nc1nccs1)c1cccc(S(=O)(=O)N2CCOCC2)c1
inactive: growth inhibition [1] -19.2% | growth inhibition [2] -11.8% | viability increase [3] -0.77% | viability [4] 92.8% | viability [5] 92.6% | inhibition [6] 1.83% | RAM network inhibition [7] 1.04%

Cc1nc(CNS(=O)(=O)c2ccc3ccccc3c2)cs1
inactive: growth inhibition [1] -0.84% | growth inhibition [2] 3.39% | viability increase [3] -1.37% | viability [4] 97.8% | viability [5] 87.9% | inhibition [6] 2.13% | RAM network inhibition [7] 0%

COc1ccc(S(=O)(=O)N2CCCC2C(=O)Nc2ccc(C(C)=O)cc2)cc1 (configuration not stated)
inactive: growth inhibition [1] -19.4% | growth inhibition [2] -11% | viability increase [3] -0.66% | viability [4] 97.6% | viability [5] 95.8% | inhibition [6] 2.13% | RAM network inhibition [7] 1.47%

c1ccc2cc3[nH]c(CN4CCCCC4)nc3cc2c1
inactive: growth inhibition [1] -19.8% | growth inhibition [2] -13.4% | viability increase [3] -2.94% | viability [4] 95.9% | viability [5] 87.6% | inhibition [6] 1.58% | RAM network inhibition [7] 5.29%

COc1ccc(N2CC(C(=O)Nc3ccc(S(=O)(=O)Nc4nc(C)cc(C)n4)cc3)CC2=O)cc1 (configuration not stated)
inactive: growth inhibition [1] -8.26% | growth inhibition [2] -7.87% | viability increase [3] -1.39% | viability [4] 100% | viability [5] 91.4% | inhibition [6] 1% | RAM network inhibition [7] 2.5%

Cc1cc(C2N=C(N)Nc3nc4ccccc4n32)c(C)n1-c1ccccc1Cl (configuration not stated)
active: viability [4] 9.19% | viability [5] 16.7%
inactive: growth inhibition [1] -0.255% | growth inhibition [2] -33.7% | viability increase [3] -4.14% | inhibition [6] 2.92% | RAM network inhibition [7] 3.79%

COc1cccc(Cn2nnc(C(=O)NCc3ccc(F)cc3)c2N)c1
inactive: growth inhibition [1] -5.24% | growth inhibition [2] -6.34% | viability increase [3] -1.74% | viability [4] 95% | viability [5] 85.6% | inhibition [6] 0.99% | RAM network inhibition [7] 3.37%

O=C1c2ccccc2C(O)N1CCN1CCOCC1 (configuration not stated)
inactive: growth inhibition [1] -0.105% | growth inhibition [2] -6.41% | viability increase [3] -1.24% | viability [4] 94.5% | viability [5] 101% | inhibition [6] 2.64% | RAM network inhibition [7] 1.95%

CCn1cc(S(=O)(=O)CC(=O)Nc2cc(C)ccc2C)c2ccccc21
inactive: growth inhibition [1] -10.1% | growth inhibition [2] -1.18% | viability increase [3] -0.93% | viability [4] 105% | viability [5] 82.5% | inhibition [6] 2.07% | RAM network inhibition [7] 3.99%

CC(NC(=O)c1ccco1)C(c1cccs1)N1CCOCC1 (configuration not stated)
inactive: growth inhibition [1] -6.95% | growth inhibition [2] 7.38% | viability increase [3] -2.37% | viability [4] 101% | viability [5] 99.5% | inhibition [6] 0.88% | RAM network inhibition [7] 1.38%

COC(=O)C1C(O)=C(C(C)=N)C(=O)CC1(C)C (configuration not stated)
inactive: growth inhibition [1] -3.89% | growth inhibition [2] 2.82% | viability increase [3] -0.83% | viability [4] 98.1% | viability [5] 90.8% | inhibition [6] -0.755% | RAM network inhibition [7] 1.67%

Cc1c2cn[nH]c(=O)c2c(C)n1Cc1ccc(F)cc1
inactive: growth inhibition [1] -17.7% | growth inhibition [2] -15% | viability increase [3] -3.21% | viability [4] 90.7% | viability [5] 98.5% | inhibition [6] 1.83% | RAM network inhibition [7] 5.11%

CCOC(=O)C1CCCN(C(=O)c2cn(C)c3ccc(S(=O)(=O)N(C)C)cc3c2=O)C1 (configuration not stated)
inactive: growth inhibition [1] -5.1% | growth inhibition [2] -1.87% | viability increase [3] 0.59% | viability [4] 97.8% | viability [5] 105% | inhibition [6] 0.48% | RAM network inhibition [7] 6.85%

CC(C)Oc1ccc(C2CNC(=O)C2)cc1 (configuration not stated)
inactive: growth inhibition [1] -1.04% | growth inhibition [2] 0.15% | viability increase [3] -0.24% | viability [4] 102% | viability [5] 103% | inhibition [6] 1.04% | RAM network inhibition [7] 0.1%

CCOc1ccc(-c2nc(C#N)c(N3CCN(Cc4ccccc4)CC3)o2)cc1
inactive: growth inhibition [1] -4.62% | growth inhibition [2] 8.5% | viability increase [3] -0.05% | viability [4] 78.6% | viability [5] 87.2% | inhibition [6] -0.36% | RAM network inhibition [7] 3.33%

COCCn1c(SCC(=O)OCc2ccccc2)nc2c1c(=O)[nH]c(=O)n2C
inactive: growth inhibition [1] 4.3% | growth inhibition [2] 1.99% | viability increase [3] 1.83% | viability [4] 98.6% | viability [5] 105% | inhibition [6] 0.815% | RAM network inhibition [7] 5.05%

N#Cc1c2n(c3c(-c4ccccc4)ncnc13)CCC2
inactive: growth inhibition [1] -12.9% | growth inhibition [2] -11.2% | viability increase [3] -2.25% | viability [4] 104% | viability [5] 98.7% | inhibition [6] 2.73% | RAM network inhibition [7] 3.93%

CCCCn1c(CNC(=O)CC)nc2ccccc21
inactive: growth inhibition [1] -4.54% | growth inhibition [2] -9.44% | viability increase [3] -2.1% | viability [4] 103% | viability [5] 102% | inhibition [6] 0.825% | RAM network inhibition [7] 1.89%

O=C1CCC(=O)N1CNc1cccnc1
inactive: growth inhibition [1] -7.25% | growth inhibition [2] -12.2% | viability increase [3] -0.41% | viability [4] 95.3% | viability [5] 103% | inhibition [6] 0.34% | RAM network inhibition [7] 5.5%

NC(=O)c1cc(S(=O)(=O)Nc2cccc(F)c2)co1
inactive: growth inhibition [1] -17.4% | growth inhibition [2] -9.41% | viability increase [3] -0.8% | viability [4] 103% | viability [5] 103% | inhibition [6] 1.69% | RAM network inhibition [7] 2.85%

CCc1nnc(NC(=O)c2ccc(S(=O)(=O)N3CCOCC3)cc2)s1
inactive: growth inhibition [1] -10.4% | growth inhibition [2] -20.2% | viability increase [3] -1.63% | viability [4] 105% | viability [5] 94.6% | inhibition [6] 1.92% | RAM network inhibition [7] 9.48%

CCOc1ccc(NC2c3ccccc3C(=O)N2c2ccc(Cl)cn2)cc1 (configuration not stated)
inactive: growth inhibition [1] -14% | growth inhibition [2] -15.6% | viability increase [3] -1.1% | viability [4] 94.2% | viability [5] 94.6% | inhibition [6] 3.93% | RAM network inhibition [7] 3.42%
